APD and Vmax data for twelve molecules are collected here from ChEMBL document CHEMBL1125789, “Synthesis and selective class III antiarrhythmic activity of novel N-heteroaralkyl-substituted 1-(aryloxy)-2-propanolamine and related propylamine derivatives” (J Med Chem, 1991).

The species entered for the first assay is Canis familiaris. The experiment in a line: repolarization to reach -60mV, in canine Purkinje Fibers at a concentration of 3.0 uM at 1000 ms (simulating normal heart rate). The class given is functional, Canis lupus familiaris, Purkinje fiber.
Conditions: not given
An outline of the steps: (§1)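 Purkinje fiber bundles were stimulated with square-wave current pulses of 2.0 ms at twice threshold and equilibrated for at least 1 h, or until action potential parameters were steady. Each concentration was superfused for 45-60 min to reach steady state. Action potentials were recorded at four to six sites per fiber, under control and after drug.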
Take `CN(Cc1nc2ccccc2[nH]1)CC(O)COc1ccc(NS(C)(=O)=O)cc1` (stereo not drawn): the APD was 14%.
Still for that read-out and setting: the same measure for `CS(=O)(=O)Nc1ccc(OCC(O)CN2CCN(c3ccccn3)CC2)cc1` (stereo not drawn): 53%; for `CN(Cc1ccc2ccccc2n1)CC(O)COc1ccc(C#N)cc1` (stereo not drawn): 41%; for `CN(Cc1cc2ccccc2o1)CC(O)COc1ccc(NS(C)(=O)=O)cc1` (stereo not drawn): 47%.
`CN(CCCOc1ccc(NS(C)(=O)=O)cc1)Cc1cnc2ccccc2n1` yielded an APD of 62%.
Take `CC(C)N(Cc1ccc2ccccc2n1)CC(O)COc1ccc(NS(C)(=O)=O)cc1` (stereo not drawn): the APD is 49%.
The same measure, in the same setting: the same measure for `CN(Cc1ccc2ccccc2n1)CC(O)COc1ccc([N+](=O)[O-])cc1` (stereo not drawn): 63%.
For the molecule `CN(Cc1cnc2ccccc2n1)CC(O)COc1ccc(NS(C)(=O)=O)cc1` (stereo not drawn), the APD is 26%.
`Cc1nc2ccccc2nc1CN(C)CC(O)COc1ccc(-n2ccnc2)cc1` (stereo not drawn) gave an APD of 69%.
With `Cn1c(N2CCN(CC(O)COc3ccc(NS(C)(=O)=O)cc3)CC2)nc2ccccc21` (stereo not drawn), the APD was 83%.
Same read-out and setting: the result for `CN(Cc1ccc2ccccc2n1)CC(O)COc1ccc(-c2nn[nH]n2)cc1` (stereo not drawn) reads 11%.

The species named for another assay is Canis familiaris. The experiment in a line: Repolarization to reach -60mV, in canine Purkinje Fibers at a concentration of 3.0 uM at 300 ms (simulating tachycardia). The class given is functional, Canis lupus familiaris, Purkinje fiber.
Conditions: not given
The procedure, abridged:
(§2)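 Isolated canine Purkinje fiber bundles were driven by square-wave pulses 2.0 ms long at 2× threshold and equilibrated ≥1 h to steady state. Each concentration was superfused 45–60 min before recording, and action potentials were sampled at 4–6 sites per fiber in control and after drug, giving Vmax and APD to −60 mV.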
In turn, `CN(Cc1nc2ccccc2[nH]1)CC(O)COc1ccc(NS(C)(=O)=O)cc1` (stereo not drawn) gave an APD of 3%.
The molecule `CS(=O)(=O)Nc1ccc(OCC(O)CN2CCN(c3ccccn3)CC2)cc1` (stereo not drawn) came in with an APD of 24%.
The same measure, in the same setting: the same measure for `CN(Cc1ccc2ccccc2n1)CC(O)COc1ccc(C#N)cc1` (stereo not drawn): 0%; for `CN(Cc1cc2ccccc2o1)CC(O)COc1ccc(NS(C)(=O)=O)cc1` (stereo not drawn): 16%; for `CN(CCCOc1ccc(NS(C)(=O)=O)cc1)Cc1cnc2ccccc2n1`: 27%.
In turn, `CC(C)N(Cc1ccc2ccccc2n1)CC(O)COc1ccc(NS(C)(=O)=O)cc1` (stereo not drawn) returned an APD of 30%.
`CN(Cc1ccc2ccccc2n1)CC(O)COc1ccc([N+](=O)[O-])cc1` (stereo not drawn) showed an APD of 27%.
As for `CN(Cc1cnc2ccccc2n1)CC(O)COc1ccc(NS(C)(=O)=O)cc1` (stereo not drawn), the APD was 8%.
`Cc1nc2ccccc2nc1CN(C)CC(O)COc1ccc(-n2ccnc2)cc1` (stereo not drawn): the APD is 24%.
Same read-out and setting: the same measure for `Cn1c(N2CCN(CC(O)COc3ccc(NS(C)(=O)=O)cc3)CC2)nc2ccccc21` (stereo not drawn): 21%; for `CN(Cc1ccc2ccccc2n1)CC(O)COc1ccc(-c2nn[nH]n2)cc1` (stereo not drawn): 4%.

The species entered for the next assay is Canis familiaris. The experiment in a line: Repolarization to reach -60mV, in canine Purkinje Fibers at a concentration of 0.10 uM at 300 ms (simulating tachycardia).
Conditions: not given
The class given is functional, Canis lupus familiaris, Purkinje fiber. An outline of the steps:
as §2
With `CS(=O)(=O)Nc1ccc(OCCCN(Cc2ccc3cc(NS(C)(=O)=O)ccc3n2)C2CCCC2)cc1`, the APD was 13%.

A further assay is filed under the species Canis familiaris. The experiment in a line: Maximum rate of rise of the upstroke of transmembrane potential, in canine Purkinje Fibers at a concentration of 0.10 uM at 1000 ms (simulating normal heart rate). The settings on record: Canis lupus familiaris, Purkinje fiber. The class given is functional. The procedure, abridged:
as §2
Take `CS(=O)(=O)Nc1ccc(OCCCN(Cc2ccc3cc(NS(C)(=O)=O)ccc3n2)C2CCCC2)cc1`: the Vmax is 7.

The species entered for the next assay is Canis familiaris. Kind of assay: repolarization to reach -60mV, in canine Purkinje Fibers at a concentration of 0.10 uM at 1000 ms (simulating normal heart rate). The class given is functional, Canis lupus familiaris, Purkinje fiber.
Conditions: not given
The procedure, abridged:
as §1
As for `CS(=O)(=O)Nc1ccc(OCCCN(Cc2ccc3cc(NS(C)(=O)=O)ccc3n2)C2CCCC2)cc1`, the APD was 30%.

The species entered for the next assay is Canis familiaris. Kind of assay: Maximum rate of rise of the upstroke of transmembrane potential, in canine Purkinje Fibers at a concentration of 3.0 uM at 300 ms (simulating tachycardia). The class given is functional. Set-up: unit not given here. The following applies: Canis lupus familiaris, Purkinje fiber. The procedure, abridged: as §2
Consider `CN(Cc1nc2ccccc2[nH]1)CC(O)COc1ccc(NS(C)(=O)=O)cc1` (stereo not drawn), for which the Vmax is -11.
In the case of `CS(=O)(=O)Nc1ccc(OCC(O)CN2CCN(c3ccccn3)CC2)cc1` (stereo not drawn), the Vmax was 12.
For `CN(Cc1ccc2ccccc2n1)CC(O)COc1ccc(C#N)cc1` (stereo not drawn), the Vmax was 8.
The same measure, in the same setting: the result for `CN(Cc1cc2ccccc2o1)CC(O)COc1ccc(NS(C)(=O)=O)cc1` (stereo not drawn) reads 16; that for `CN(CCCOc1ccc(NS(C)(=O)=O)cc1)Cc1cnc2ccccc2n1`, -14; that for `CC(C)N(Cc1ccc2ccccc2n1)CC(O)COc1ccc(NS(C)(=O)=O)cc1` (stereo not drawn), -11.
The same measure, in the same setting: the result for `CN(Cc1ccc2ccccc2n1)CC(O)COc1ccc([N+](=O)[O-])cc1` (stereo not drawn) reads -10; that for `CN(Cc1cnc2ccccc2n1)CC(O)COc1ccc(NS(C)(=O)=O)cc1` (stereo not drawn), 6; that for `Cc1nc2ccccc2nc1CN(C)CC(O)COc1ccc(-n2ccnc2)cc1` (stereo not drawn), 10.
The same measure, in the same setting: the same measure for `Cn1c(N2CCN(CC(O)COc3ccc(NS(C)(=O)=O)cc3)CC2)nc2ccccc21` (stereo not drawn): -9.
As for `CN(Cc1ccc2ccccc2n1)CC(O)COc1ccc(-c2nn[nH]n2)cc1` (stereo not drawn), the Vmax was 4.

A further assay is filed under the species Canis familiaris. Kind of assay: Maximum rate of rise of the upstroke of transmembrane potential, in canine Purkinje Fibers at a concentration of 3.0 uM at 1000 ms (simulating normal heart rate). The class given is functional. Also noted: unit not given here. The settings on record: Canis lupus familiaris, Purkinje fiber. An outline of the steps: as §2
Take `CN(Cc1nc2ccccc2[nH]1)CC(O)COc1ccc(NS(C)(=O)=O)cc1` (stereo not drawn): the Vmax is 1.
Take `CS(=O)(=O)Nc1ccc(OCC(O)CN2CCN(c3ccccn3)CC2)cc1` (stereo not drawn): the Vmax is 9.
`CN(Cc1ccc2ccccc2n1)CC(O)COc1ccc(C#N)cc1` (stereo not drawn): the Vmax is 19.
On the same count and under the same terms, the same measure for `CN(Cc1cc2ccccc2o1)CC(O)COc1ccc(NS(C)(=O)=O)cc1` (stereo not drawn): 4; for `CN(CCCOc1ccc(NS(C)(=O)=O)cc1)Cc1cnc2ccccc2n1`: -16.
Take `CC(C)N(Cc1ccc2ccccc2n1)CC(O)COc1ccc(NS(C)(=O)=O)cc1` (stereo not drawn): the Vmax is -10.
As to `CN(Cc1ccc2ccccc2n1)CC(O)COc1ccc([N+](=O)[O-])cc1` (stereo not drawn), the Vmax is 0.
Same read-out and setting: the result for `CN(Cc1cnc2ccccc2n1)CC(O)COc1ccc(NS(C)(=O)=O)cc1` (stereo not drawn) reads 1.
The same measure, in the same setting: the result for `Cc1nc2ccccc2nc1CN(C)CC(O)COc1ccc(-n2ccnc2)cc1` (stereo not drawn) reads 13; that for `Cn1c(N2CCN(CC(O)COc3ccc(NS(C)(=O)=O)cc3)CC2)nc2ccccc21` (stereo not drawn), -3; that for `CN(Cc1ccc2ccccc2n1)CC(O)COc1ccc(-c2nn[nH]n2)cc1` (stereo not drawn), -10.

The next assay is filed under the species Canis familiaris. The experiment in a line: Maximum rate of rise of the upstroke of transmembrane potential, in canine Purkinje Fibers at a concentration of 0.10 uM at 300 ms (simulating tachycardia). The following applies: Canis lupus familiaris, Purkinje fiber. The class given is functional. An outline of the steps: as §2
Regarding `CS(=O)(=O)Nc1ccc(OCCCN(Cc2ccc3cc(NS(C)(=O)=O)ccc3n2)C2CCCC2)cc1`, the Vmax was 8.
